Results on six compounds are retold here after ChEMBL document CHEMBL1154732, “A 4-aminoquinoline derivative that markedly sensitizes tumor cell killing by Akt inhibitors with a minimum cytotoxicity to non-cancer cells” (2010).

Type in all cases: functional
Experiment [1] has as its system MCF7. The experiment is described as follows: Cytotoxicity against human MCF7 cells after 48 hrs by SRB assay in presence of 0.04 uM (E)-5-(benzo[d]thiazol-2-yl)-3-ethyl-2-(2-(methyl(phenyl)amino)vinyl)-1-phenyl-1H-benzo[d]imidazol-3-ium iodide. Particulars: MCF7, 48 h. Put shortly: (§1)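 Breast cancer cells were grown in RPMI 1640 with 10% FBS and 2 mM L-glutamine at 37 °C, 5% CO2, seeded at 5000–10,000/well and allowed 24 h before dosing. Compounds were given as seven serially diluted concentrations for 48 h, with any partner drug held constant, at ≤0.1% final DMSO. Cells were TCA-fixed, SRB-stained and read at 515–564 nm. GI50 came from a variable-slope sigmoidal fit of growth relative to time-zero and untreated wells; values are means of triplicates from ≥3 experiments.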

The subject of experiment [2] is MCF7. The experiment is described as follows: Cytotoxicity against human MCF7 cells after 48 hrs by SRB assay in presence of 0.4 uM 1-(1-(4-(7-phenyl-1H-imidazo[4,5-g]quinoxalin-6-yl)benzyl)piperidin-4-yl)-1H-benzo[d]imidazol-2(3H)-one. Put shortly: as §1
The subject of experiment [3] is MCF7. Nature of the experiment: Cytotoxicity against human MCF7 cells after 48 hrs by SRB assay in presence of 3.5 uM 4-(2-chloro-10H-phenoxazin-10-yl)-N,N-diethylbutan-1-amine hydrochloride. The conditions noted are these: MCF7, 48 h. An outline of the steps: as §1
In general terms: The SRB assay estimates cell density from bound dye.

The subject of experiment [4] is MCF7. Nature of the experiment: Cytotoxicity against human MCF7 cells after 48 hrs by SRB assay in presence of 0.5 uM 2-morpholino-8-phenyl-4H-chromen-4-one. Particulars: MCF7, 48 h. An outline of the steps:
as §1

A short description of experiment [5]: Cytotoxicity against human 184B5 cells after 48 hrs by SRB assay. The conditions noted are these: 184B5, 48 h. Put shortly:
(§2)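 184B5 immortalized breast epithelial cells were grown in mammary epithelial basal medium with MEGM supplements at 37 °C, 5% CO2. Cells (5000–10,000/well) were preincubated 24 h, then exposed to seven concentrations for 48 h, with the listed partner drug fixed at its stated level. Cells were TCA-fixed, SRB-stained and read at 515–564 nm. Final DMSO was ≤0.1%.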

Experiment [6] can be described thus: Cytotoxicity against human 184B5 cells after 48 hrs by SRB assay in presence of 0.04 uM (E)-5-(benzo[d]thiazol-2-yl)-3-ethyl-2-(2-(methyl(phenyl)amino)vinyl)-1-phenyl-1H-benzo[d]imidazol-3-ium iodide. Particulars: 184B5, 48 h. Put shortly:
as §2

The nature of experiment [7]: Cytotoxicity against human 184B5 cells after 48 hrs by SRB assay in presence of 0.4 uM 1-(1-(4-(7-phenyl-1H-imidazo[4,5-g]quinoxalin-6-yl)benzyl)piperidin-4-yl)-1H-benzo[d]imidazol-2(3H)-one. An outline of the steps: as §2
Experiment [8] in a line: Cytotoxicity against human 184B5 cells after 48 hrs by SRB assay in presence of 3.5 uM 4-(2-chloro-10H-phenoxazin-10-yl)-N,N-diethylbutan-1-amine hydrochloride. Particulars: 184B5, 48 h. An outline of the steps:
as §2

Experiment [9] in a line: Cytotoxicity against human 184B5 cells after 48 hrs by SRB assay in presence of 0.5 uM 2-morpholino-8-phenyl-4H-chromen-4-one. Particulars: 184B5, 48 h. An outline of the steps: as §2
The test system of experiment [10] is MDA-MB-468. The experiment is described as follows: Cytotoxicity against human MDA-MB-468 cells after 48 hrs by SRB assay. Particulars: MDA-MB-468, 48 h. Put shortly:
as §1

The subject of experiment [11] is MDA-MB-468. The experiment is described as follows: Cytotoxicity against human MDA-MB-468 cells after 48 hrs by SRB assay in presence of 0.04 uM (E)-5-(benzo[d]thiazol-2-yl)-3-ethyl-2-(2-(methyl(phenyl)amino)vinyl)-1-phenyl-1H-benzo[d]imidazol-3-ium iodide. The conditions noted are these: MDA-MB-468, 48 h. An outline of the steps: as §1
Experiment [12] deals with MDA-MB-468. The experiment is described as follows: Cytotoxicity against human MDA-MB-468 cells after 48 hrs by SRB assay in presence of 0.4 uM 1-(1-(4-(7-phenyl-1H-imidazo[4,5-g]quinoxalin-6-yl)benzyl)piperidin-4-yl)-1H-benzo[d]imidazol-2(3H)-one. Put shortly: as §1
The subject of experiment [13] is MDA-MB-468. Nature of the experiment: Cytotoxicity against human MDA-MB-468 cells after 48 hrs by SRB assay in presence of 3.5 uM 4-(2-chloro-10H-phenoxazin-10-yl)-N,N-diethylbutan-1-amine hydrochloride. The conditions noted are these: MDA-MB-468, 48 h. An outline of the steps: as §1
In experiment [14] the test system is MDA-MB-468. The experiment is described as follows: Cytotoxicity against human MDA-MB-468 cells after 48 hrs by SRB assay in presence of 0.5 uM 2-morpholino-8-phenyl-4H-chromen-4-one. Particulars: MDA-MB-468, 48 h. Put shortly:
as §1

The test system of experiment [15] is MDA-MB-231. Nature of the experiment: Cytotoxicity against human MDA-MB-231 cells after 48 hrs by SRB assay. The conditions noted are these: MDA-MB-231, 48 h. Put shortly:
as §1

For experiment [16], the system named is MDA-MB-231. Nature of the experiment: Cytotoxicity against human MDA-MB-231 cells after 48 hrs by SRB assay in presence of 0.04 uM (E)-5-(benzo[d]thiazol-2-yl)-3-ethyl-2-(2-(methyl(phenyl)amino)vinyl)-1-phenyl-1H-benzo[d]imidazol-3-ium iodide. Particulars: MDA-MB-231, 48 h. Put shortly: as §1
Experiment [17] has as its system MDA-MB-231. The experiment is described as follows: Cytotoxicity against human MDA-MB-231 cells after 48 hrs by SRB assay in presence of 0.4 uM 1-(1-(4-(7-phenyl-1H-imidazo[4,5-g]quinoxalin-6-yl)benzyl)piperidin-4-yl)-1H-benzo[d]imidazol-2(3H)-one. An outline of the steps:
as §1

Experiment [18] concerns MDA-MB-231. The experiment is described as follows: Cytotoxicity against human MDA-MB-231 cells after 48 hrs by SRB assay in presence of 3.5 uM 4-(2-chloro-10H-phenoxazin-10-yl)-N,N-diethylbutan-1-amine hydrochloride. Particulars: MDA-MB-231, 48 h. An outline of the steps: as §1
In experiment [19] the test system is MDA-MB-231. Nature of the experiment: Cytotoxicity against human MDA-MB-231 cells after 48 hrs by SRB assay in presence of 0.5 uM 2-morpholino-8-phenyl-4H-chromen-4-one. The conditions noted are these: MDA-MB-231, 48 h. Put shortly: as §1
Experiment [20] has as its system MCF7. The experiment is described as follows: Cytotoxicity against human MCF7 cells after 48 hrs by SRB assay. The conditions noted are these: MCF7, 48 h. Put shortly: as §1

Molecules are shown by their SMILES.

With `CN(C)CCNc1ccnc2cc(Cl)ccc12`, the GI50 – broadly, the concentration that inhibits growth by half – was 4.96 µM with MCF7 [1]; 3.32 µM in the experiment on MCF7 [2]; 7.37 µM in the experiment on MCF7 [3]; 7.54 µM in the experiment with MCF7 [4]; 44.5 µM in experiment [5]; greater than 20 µM in [6]. Moreover, the GI50 is greater than 20 µM in [7]; greater than 20 µM in [8]; greater than 20 µM in experiment [9]; 13.3 µM with MDA-MB-468 [10]; 3.43 µM in the experiment with MDA-MB-468 [11]; 6.5 µM in the experiment on MDA-MB-468 [12]. Also, the GI50 in the experiment with MDA-MB-468 [13] was found to be 3.24 µM; in the experiment on MDA-MB-468 [14], 19.3 µM; in the experiment on MDA-MB-231 [15], 8.59 µM; in the experiment with MDA-MB-231 [16], 5.66 µM; in the experiment on MDA-MB-231 [17], 2.87 µM; in the experiment with MDA-MB-231 [18], 0.74 µM. Besides, the GI50 in the experiment with MDA-MB-231 [19] came to 9.88 µM; in the experiment with MCF7 [20], 15.4 µM.

As for `CN(C)CCNc1ccnc2cc(F)ccc12`, the 50% growth inhibitory concentration (GI50) is 2.56 µM with MCF7 [1]; 1.73 µM with MCF7 [2]; 3.26 µM in the experiment with MCF7 [3]; 2.64 µM in the experiment on MCF7 [4]; 40.4 µM in [5]; greater than 20 µM in experiment [6]. The GI50 was greater than 20 µM in experiment [7]; greater than 20 µM in [8]; greater than 20 µM in experiment [9]; 8.73 µM in the experiment with MDA-MB-468 [10]; 4.87 µM with MDA-MB-468 [11]; 4.95 µM with MDA-MB-468 [12]. The GI50 in the experiment on MDA-MB-468 [13] is 4.61 µM; in the experiment on MDA-MB-468 [14], 7.62 µM; in the experiment with MDA-MB-231 [15], 7.08 µM; in the experiment on MDA-MB-231 [16] it was 2.5 µM; in the experiment with MDA-MB-231 [17] it was 1.94 µM; in the experiment on MDA-MB-231 [18] it was 2 µM. Also, the GI50 with MDA-MB-231 [19] amounted to 9.45 µM; in the experiment with MCF7 [20] it was 3.42 µM.

For the compound `CCCCNc1ccnc2cc(F)ccc12`, the GI50 with MCF7 [1] amounted to 5.78 µM; with MCF7 [2] it was 1.63 µM; in the experiment with MCF7 [3] it was 3.7 µM; in the experiment on MCF7 [4] it was 3.17 µM; in experiment [5], 18.7 µM; in experiment [6], 12.4 µM. For the same compound, the GI50 turned out to be 14.9 µM in experiment [7]; 8.19 µM in experiment [8]; 12.5 µM in [9]; 1.41 µM with MDA-MB-468 [10]; 2.69 µM in the experiment on MDA-MB-468 [11]; 2.09 µM in the experiment on MDA-MB-468 [12]. Moreover, the GI50 is 1.44 µM with MDA-MB-468 [13]; 3.5 µM in the experiment on MDA-MB-468 [14]; 6.32 µM with MDA-MB-231 [15]; 7.25 µM in the experiment on MDA-MB-231 [16]; 5.63 µM in the experiment on MDA-MB-231 [17]; 3.74 µM in the experiment on MDA-MB-231 [18]. The GI50 was 12.3 µM in the experiment with MDA-MB-231 [19] and 1.98 µM with MCF7 [20].

Consider `COc1ccc2c(NCCN(C)C)ccnc2c1`, for which the GI50 in the experiment with MCF7 [1] is 3.54 µM; in the experiment on MCF7 [2], 1.82 µM; with MCF7 [3] it was 3.66 µM; in the experiment with MCF7 [4], 2.65 µM; in [5], 44.6 µM; in experiment [6] it was greater than 20 µM. Moreover, the GI50 in [7] was greater than 20 µM; in experiment [8], greater than 20 µM; in experiment [9], greater than 20 µM; in the experiment on MDA-MB-468 [10] it was 4.8 µM; with MDA-MB-468 [11] it was 5.85 µM; in the experiment with MDA-MB-468 [12] it was 5.91 µM. Besides, the GI50 was found to be 5.66 µM in the experiment with MDA-MB-468 [13]; 7.62 µM in the experiment with MDA-MB-468 [14]; 4.49 µM in the experiment with MDA-MB-231 [16]; 0.74 µM with MDA-MB-231 [17]; 1.24 µM in the experiment with MDA-MB-231 [18]; 9.45 µM in the experiment on MDA-MB-231 [19]. The same compound returned a GI50 in the experiment with MCF7 [20] of 3.89 µM.

Turning to `CCCCNc1ccnc2cc(Cl)ccc12`, the GI50 was 10.2 µM in the experiment on MCF7 [1]; 5.6 µM in the experiment with MCF7 [2]; 11.4 µM in the experiment with MCF7 [3]; 9.55 µM with MCF7 [4]; 18.4 µM in experiment [5]; greater than 20 µM in experiment [6]. The GI50 in experiment [7] was 16.6 µM; in experiment [8], 19.4 µM; in experiment [9], greater than 20 µM; in the experiment with MDA-MB-468 [10], 6.02 µM; in the experiment with MDA-MB-468 [11], 3.95 µM; with MDA-MB-468 [12], 7.09 µM. For the same compound, the GI50 with MDA-MB-468 [13] stood at 4.3 µM; in the experiment with MDA-MB-468 [14], 7.42 µM; in the experiment with MDA-MB-231 [15] it was 15.9 µM; with MDA-MB-231 [16], 12.3 µM; with MDA-MB-231 [17] it was 8.8 µM; in the experiment on MDA-MB-231 [18], 6.5 µM. For the same compound, the GI50 with MDA-MB-231 [19] is 11.3 µM; in the experiment on MCF7 [20], 8.45 µM.

`CCN(CC)CCCC(C)Nc1ccnc2cc(Cl)ccc12` (stereo unspecified) [CHLOROQUINE PHOSPHATE]: the 50% growth inhibitory concentration (GI50) in the experiment with MCF7 [1] was 7.54 µM; in the experiment on MCF7 [2], 5.51 µM; in the experiment with MCF7 [3], 11.8 µM; with MCF7 [4], 7.71 µM; in experiment [5] it was 76.1 µM; in experiment [6], greater than 20 µM. For the same compound, the GI50 in [7] was greater than 20 µM; in experiment [8], greater than 20 µM; in [9], greater than 20 µM; in the experiment with MDA-MB-468 [11] it was 6.53 µM; in the experiment with MDA-MB-468 [12] it was 6.83 µM; in the experiment on MDA-MB-468 [13], 2.81 µM. The GI50 in the experiment on MDA-MB-468 [14] was determined as 9.14 µM; in the experiment with MDA-MB-231 [16], 8.33 µM; in the experiment with MDA-MB-231 [17], 12.6 µM; in the experiment with MDA-MB-231 [18], 6.08 µM; in the experiment with MDA-MB-231 [19], 18.8 µM.
